Assay results taken from ChEMBL document CHEMBL2177098, “Synthesis and evaluation of novel ¹⁸F labeled 2-pyridinylbenzoxazole and 2-pyridinylbenzothiazole derivatives as ligands for positron emission tomography (PET) imaging of β-amyloid plaques” (J Med Chem, 2012).

Legend:
Intestine [1] = assay: Drug uptake in ICR mouse intestine assessed per organ at 370 kBq/100 ul, iv at 60 mins by gamma-counting analysis; format: ADME, organism-based; conditions: in vivo, 1 h
In short: (§1)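 Male ICR mice (5 weeks, about 20 g) got 18F tracer in saline (370 KBq per 100 μL) via tail vein; n = 5 per time point, killed at 2, 10, 30, 60 min. Organs removed and γ-counted against diluted injectate; expressed as % injected dose per organ.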

Spleen [2] = assay: Drug uptake in ICR mouse spleen at 370 kBq/100 ul, iv at 60 mins by gamma-counting analysis; format: ADME, organism-based; conditions: in vivo, 1 h
In short: (§2)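 Male ICR mice (5 weeks, about 20 g) got 18F tracer in saline (370 KBq per 100 μL) via tail vein; n = 5 per time point, killed at 2, 10, 30, 60 min. Organs weighed and γ-counted; percent dose per gram wet tissue from comparison with diluted injectate aliquots.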

Bone [3] = assay: Drug uptake in ICR mouse bone at 370 kBq/100 ul, iv at 30 mins by gamma-counting analysis; format: ADME, organism-based, Bone element; conditions: in vivo, 0.5 h; in short: as §2
Brain [4] = assay: Drug uptake in ICR mouse brain at 370 kBq/100 ul, iv at 60 mins by gamma-counting analysis; format: ADME, organism-based; conditions: in vivo, 1 h; in short: as §2
Liver = assay: Drug uptake in ICR mouse liver at 370 kBq/100 ul, iv at 10 mins by gamma-counting analysis; format: ADME, organism-based; conditions: in vivo; in short: as §2
Bone [5] = assay: Drug uptake in ICR mouse bone at 370 kBq/100 ul, iv at 2 mins by gamma-counting analysis; format: ADME, organism-based, Bone element; conditions: in vivo; in short: as §2
Brain [6] = assay: Drug uptake in ICR mouse brain at 370 kBq/100 ul, iv at 2 mins by gamma-counting analysis; format: ADME, organism-based; conditions: in vivo; in short: as §2
Heart [7] = assay: Drug uptake in ICR mouse heart at 370 kBq/100 ul, iv at 60 mins by gamma-counting analysis; format: ADME, organism-based; conditions: in vivo, 1 h; in short: as §2
Stomach [8] = assay: Drug uptake in ICR mouse stomach assessed per organ at 370 kBq/100 ul, iv at 10 mins by gamma-counting analysis; format: ADME, organism-based; conditions: in vivo; in short: as §1
Heart [9] = assay: Drug uptake in ICR mouse heart at 370 kBq/100 ul, iv at 10 mins by gamma-counting analysis; format: ADME, organism-based; conditions: in vivo; in short: as §2
Stomach [10] = assay: Drug uptake in ICR mouse stomach assessed per organ at 370 kBq/100 ul, iv at 2 mins by gamma-counting analysis; format: ADME, organism-based; conditions: in vivo; in short: as §1
Lung = assay: Drug uptake in ICR mouse lung at 370 kBq/100 ul, iv at 2 mins by gamma-counting analysis; format: ADME, organism-based; conditions: in vivo; in short: as §2
Spleen [11] = assay: Drug uptake in ICR mouse spleen at 370 kBq/100 ul, iv at 30 mins by gamma-counting analysis; format: ADME, organism-based; conditions: in vivo, 0.5 h; in short: as §2
Kidney = assay: Drug uptake in ICR mouse kidney at 370 kBq/100 ul, iv at 60 mins by gamma-counting analysis; format: ADME, organism-based; conditions: in vivo, 1 h; in short: as §2
Stomach [12] = assay: Drug uptake in ICR mouse stomach assessed per organ at 370 kBq/100 ul, iv at 30 mins by gamma-counting analysis; format: ADME, organism-based; conditions: in vivo, 0.5 h; in short: as §1
Stomach [13] = assay: Drug uptake in ICR mouse stomach assessed per organ at 370 kBq/100 ul, iv at 60 mins by gamma-counting analysis; format: ADME, organism-based; conditions: in vivo, 1 h
In short: (§3)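 Normal male ICR mice (5 weeks, about 20 g) received the ¹⁸F tracer in saline (370 KBq per 100 μL) by tail-vein injection. Groups of n = 5 were killed at 2, 10, 30 and 60 min. Organs were removed, weighed and γ-counted against diluted aliquots of the injectate, giving % dose per gram. Stomach and intestine were expressed per organ. The brain ratio is 2 min/60 min uptake. Values are mean ± SD.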

Intestine [14] = assay: Drug uptake in ICR mouse intestine assessed per organ at 370 kBq/100 ul, iv at 10 mins by gamma-counting analysis; format: ADME, organism-based; conditions: in vivo; in short: as §1
Bone [15] = assay: Drug uptake in ICR mouse bone at 370 kBq/100 ul, iv at 10 mins by gamma-counting analysis; format: ADME, organism-based, Bone element; conditions: in vivo; in short: as §2
Blood [16] = assay: Drug uptake in ICR mouse blood at 370 kBq/100 ul, iv at 60 mins by gamma-counting analysis; format: ADME, organism-based; conditions: in vivo, 1 h; in short: as §2
Blood [17] = assay: Drug uptake in ICR mouse blood at 370 kBq/100 ul, iv at 30 mins by gamma-counting analysis; format: ADME, organism-based; conditions: in vivo, 0.5 h; in short: as §2
Brain [18] = assay: Drug uptake in healthy human brain at 370 KBq/100 ul after 1 hr by autoradiographic analysis; format: ADME, tissue-based; conditions: in vitro
Brain [19] = assay: Ratio of drug uptake in brain at 2 mins to drug uptake in brain at 60 mins in ICR mouse at 370 KBq/100 ul, iv; format: ADME, organism-based; conditions: in vivo; in short: as §3

**Q.** Which results are given for CNc1ccc(-c2nc3ccc(OCC[18F])cc3s2)cn1?
**A.** Drug uptake (Intestine [1]): 19 %ID; Drug uptake (Spleen [2]): 2.86 % ID/g; Drug uptake (Bone [3]): 3.77 % ID/g; Drug uptake (Brain [4]): 2.83 % ID/g; Drug uptake (Liver): 5.94 % ID/g; Drug uptake (Bone [5]): 2.04 % ID/g; Drug uptake (Brain [6]): 7.87 % ID/g; Drug uptake (Heart [7]): 3.7 % ID/g; Drug uptake (Stomach [8]): 5.61 %ID; Drug uptake (Heart [9]): 3.11 % ID/g; Drug uptake (Stomach [10]): 3.61 %ID; Drug uptake (Lung): 5.85 % ID/g; Drug uptake (Spleen [11]): 2.87 % ID/g; Drug uptake (Kidney): 3.45 % ID/g; Drug uptake (Stomach [12]): 4.63 %ID; Drug uptake (Stomach [13]): 3.67 %ID; Drug uptake (Intestine [14]): 11.15 %ID; Drug uptake (Bone [15]): 2.43 % ID/g; Drug uptake (Blood [16]): 4.45 % ID/g; Drug uptake (Blood [17]): 4.45 % ID/g; Drug uptake (Brain [18]): Not Active; Ratio (Brain [19]): 2.78
